Screens (PubChem)
RORA act = activators of human nuclear receptor RORA | P35398 | CHO-K1 Gal4-RORA LBD luciferase reporter, luminescence; percent increase over mock-subtracted basal signal | activation, % at 10 µM | actives 1.5% (n = 65,000);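 active = activation above the mean of all tested compounds plus 3 SD, cut at about 49% in these data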;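 note: 0% = DMSO-treated RORA cells and 100% = added signal equal to DMSO minus mock-transfected cells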
MMP-13 inhibitor = MMP13 (human) collagenase inhibition. P45452. actives 0.07% (n = 65,000). inhibition, % at 4 µM. AID 570. MMP-13 fTHP FRET cleavage, Mca fluorescence;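 active = inhibition above the mean of compound-free control plate wells plus 3 SD, cut at about 14% in these data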;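 note: 0% = DMSO wells and 100% = wells with reference MMP-13 inhibitor after basal subtraction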
SF1 activator = activators of human nuclear receptor SF-1; Q13285; CHO-K1 Gal4-SF-1 LBD luciferase reporter; % increase over DMSO SF-1-specific signal; activation, % at 10 µM; actives 1.9% (n = 65,000); AID 522;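 active = activation above the mean activation of all tested compounds plus 3 SD, cut at about 50% in these data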
Target sequence (Q13285 whole entry, looked up, the tested form may be a part): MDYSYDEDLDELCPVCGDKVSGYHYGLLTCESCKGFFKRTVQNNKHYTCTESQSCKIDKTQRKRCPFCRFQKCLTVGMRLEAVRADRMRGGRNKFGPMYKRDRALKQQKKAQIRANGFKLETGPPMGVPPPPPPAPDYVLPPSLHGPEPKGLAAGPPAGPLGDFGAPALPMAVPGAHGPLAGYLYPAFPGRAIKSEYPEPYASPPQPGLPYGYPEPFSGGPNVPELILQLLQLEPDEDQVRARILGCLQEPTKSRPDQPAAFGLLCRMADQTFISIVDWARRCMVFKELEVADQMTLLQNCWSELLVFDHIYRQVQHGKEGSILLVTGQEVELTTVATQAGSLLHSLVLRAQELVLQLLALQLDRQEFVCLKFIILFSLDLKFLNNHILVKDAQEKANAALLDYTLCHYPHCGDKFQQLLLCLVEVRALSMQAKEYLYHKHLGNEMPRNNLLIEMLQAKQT
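Test system: CHO-K1 cells co-transfected with Gal4 DBD–human SF-1 LBD, 5xGal4 luciferase reporter. Quantity: 4,000 cells per well. Compound: 10 µM only. Incubation: compound added 1 h post-seeding, 20 h exposure at 37 °C, 5% CO2. Detection: SteadyLite luciferase luminescence. Replication: one test per compound.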
MT1-MMP txn act = activates MT1-MMP transcription. actives 0.16% (n = 86,000). activation factor at 10 µM. HT1080 MT1-MMP promoter luciferase reporter, luminescence, overnight; hits give high values;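 active = activation factor of at least 2 for MT1-MMP transcription at 10 µM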
WNV NS2B-NS3 inh = WNV NS2B-NS3 proteinase inhibition; WNV NS2B-NS3 protease, fluorogenic substrate Ex360/Em465; hits give low values; z-score (test concentration not listed); actives 0.18% (n = 65,000); in the data active = z-score below about -3
Starred values were filed as active, the others as inactive; . = no result shown. Hits are enriched below; roughly 2.3% of the tested compounds scored in any of these assays.

SMILES	RORA act	MMP-13 inhibitor	SF1 activator	MT1-MMP txn act	WNV NS2B-NS3 inh
CCOc1ccc(N(CC(=O)Nc2ccc(OC)cc2)S(C)(=O)=O)cc1	60.6*	1.1	36.0	1.7	0.67
CCc1c(C(=O)N/N=C/c2ccc(C)o2)csc1C	.	.	.	1.4	.
O=C(CN1C(=O)NC2(CCCCCC2)C1=O)c1ccc2c(c1)OCCO2	24.8	-11.1	88.7*	1.3	-0.1
Cc1ccccc1C(=O)Nc1ccccn1	.	.	.	1.3	.
CCOc1cccc(-c2nnc3n2N=C(c2cc(OC)ccc2OC)CS3)c1	61.1*	2.0	46.2	.	-0.13
CCN(CC)CCCN1C(=O)c2oc3ccccc3c(=O)c2C1c1cc(OC)ccc1OC (stereo unspecified)	-9.5	5.7	16.2	1.1	-0.84
COC(=O)c1ccc(S(=O)(=O)N(Cc2cc3cc4c(cc3[nH]c2=O)OCO4)C2CCCCC2)cc1	-4.5	-4.2	-2.3	1.1	-0.1
CCC/C=C(\CCC)C(NS(=O)(=O)c1ccc(-c2ccccc2)cc1)c1ccc(C(=O)OC)cc1 (stereo unspecified)	.	.	.	1.2	.
CC(C)Cc1cc(C(=O)Nc2sc3c(c2C#N)CCCC3)no1	40.7	4.5	15.1	1.2	1.31
Cc1ccc(-c2cc(C(=O)NCCN3CCOCC3)no2)cc1	-7.5	-1.9	7.7	1.2	0.43
O=C(CCN1CCCCC1)c1ccc2c(c1)OCCO2	-18.9	-0.9	-11.8	0.9	-0.59
Nc1nc(SCc2ccccc2)ns1	23.8	3.1	55.0*	1.4	1.21
CCC1C(=O)n2nc(-c3ccccc3)cc2N=C1C (stereo unspecified)	36.1	-47.9	91.2*	1.7	0.76
CC1=NC(=O)C(N=Nc2cccc(O)c2)N1c1ccccc1 (stereo unspecified)	.	.	.	2*	.
O=C(NCC1CCCO1)c1coc2nc3ccccc3nc12 (stereo unspecified)	3.3	-135.0	57.2*	1.2	-1.03
COc1ccccc1OCc1nc2ccccc2[nH]1	53.5*	0.8	52.8*	1.1	-0.34
Cc1cc(NCCN2CCOCC2)n2ncc(-c3ccc(Cl)cc3)c2n1	-5.0	-5.8	-5.3	1.1	-0.8
Cc1nc(NC(=O)c2cccnc2)ccc1Br	-3.9	-0.2	10.1	1.4	-0.32
O=C(COc1ccc2ccccc2c1)Nc1ccc(S(=O)(=O)N2CCCCCC2)cc1	.	.	.	1	.
Clc1ccc(C2CC(c3cccs3)n3ncnc3N2)c(Cl)c1 (stereo unspecified)	8.7	3.7	-3.0	1.2	0.77
CCCC/C=C/C(NC(=O)C(C)(C)C)c1ccccc1 (stereo unspecified)	.	.	.	1.2	.
O=C(CCN1CCc2ccccc2C1)Nc1ccccc1	12.0	-2.7	6.5	1.3	-0.9
Cc1cc(-c2cc(N)n(-c3ccccc3)n2)c(C)n1C1CCCC1	9.5	1.2	42.7	2*	0.48
COc1cc(C(=O)OCC(=O)c2cc(C)n(C)c2C)cc(OC)c1OC	36.3	-4.2	51.7*	1.1	-1.56
Cc1cc(C)n(-c2ccc(C(=O)OCC(=O)c3ccc(Br)s3)cc2)n1	-9.7	-4.4	1.8	1.1	1.53
SMILES	RORA act	MMP-13 inhibitor	SF1 activator	MT1-MMP txn act	WNV NS2B-NS3 inh
O=C(COc1ccccc1)Nc1ccc(-c2nnc(-c3ccco3)o2)cc1	48.6	-42.9	65.7*	1.1	1.46
COc1ccc(CCN2C(=O)c3ccncc3C2=O)cc1OC	.	.	.	1.1	.
COc1ccc(NC(=O)CN(C)S(=O)(=O)c2cccs2)cc1	51.0*	-0.2	21.7	1.4	0.72
CCCNC(=O)c1cc(-c2ccc(Br)cc2)on1	36.6	0.2	57.8*	1.5	0.38
Cc1ccc2[nH]c(=O)c(CN(Cc3ccccc3Cl)C(=O)N3CCOCC3)cc2c1	23.1	-5.8	4.4	1.2	0.96
CCC1=NC(c2ccccc2OC)N(O)C1(C)C (stereo unspecified)	2.0	-8.4	5.0	1.1	0.22
O=C1c2ccccc2C(=O)N1CCN1CCc2ccccc21	37.0	1.9	52.5*	1.6	0.13
CC(C)NC(=O)c1cc(-c2ccco2)on1	5.4	2.9	40.2	1.6	-0.67
O=C(CSc1ncn[nH]1)Nc1nnc(-c2ccccc2)s1	55.5*	-8.0	-15.7	1.3	1.95
Cc1cc(C(=O)COC(=O)c2n[nH]c3ccccc23)c(C)n1C	7.7	4.8	11.0	.	-0.31
CC(=O)c1ccc(Nc2ncnc3c2oc2ccccc23)cc1	22.8	-7.6	89.0*	1.3	-0.59
COc1cc(C(=O)Nc2ccc(N(C)C)cc2)cc(OC)c1OC	84.5*	-0.4	62.3*	1.6	0.02
